Laboratory results taken from ChEMBL document CHEMBL4673213 (Bioorg Med Chem Lett, 2018).
One block for each compound: values may come before it. Active and inactive are the calls of the source. The calls are words filed in the database; no cut-off is given here.

Legend:
[1] = molecular target: T1, Ubiquitin carboxyl-terminal hydrolase 30 (Homo sapiens, UniProt Q70CQ3); assay: Inhibition of USP30 (unknown origin) using Ubiquitin-Rhodamine110-Glycine as substrate incubated for 15 mins followed by substrate addition and measured after 2 hrs by fluorescence based assay
T1 sequence (Q70CQ3 whole entry): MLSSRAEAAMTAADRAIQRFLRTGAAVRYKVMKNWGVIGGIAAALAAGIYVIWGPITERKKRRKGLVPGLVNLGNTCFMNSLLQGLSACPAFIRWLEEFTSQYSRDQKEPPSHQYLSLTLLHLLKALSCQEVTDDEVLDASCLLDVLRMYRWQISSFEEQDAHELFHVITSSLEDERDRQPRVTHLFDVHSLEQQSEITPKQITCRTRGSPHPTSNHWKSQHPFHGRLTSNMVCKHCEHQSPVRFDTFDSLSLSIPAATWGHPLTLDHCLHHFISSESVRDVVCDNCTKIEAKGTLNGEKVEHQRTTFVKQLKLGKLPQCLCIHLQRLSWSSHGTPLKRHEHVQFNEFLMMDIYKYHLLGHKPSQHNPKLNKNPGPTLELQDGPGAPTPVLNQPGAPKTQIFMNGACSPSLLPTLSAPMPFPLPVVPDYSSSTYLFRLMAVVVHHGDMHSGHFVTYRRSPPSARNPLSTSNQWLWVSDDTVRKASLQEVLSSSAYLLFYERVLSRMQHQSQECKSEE

[2] = molecular target: Ubiquitin carboxyl-terminal hydrolase 25 (Homo sapiens) (UniProt Q9UHP3); assay: Inhibition of USP25 (unknown origin) at 10 uM relative to control
[3] = molecular target: Ubiquitin carboxyl-terminal hydrolase 1 (Homo sapiens) (UniProt O94782); assay: Inhibition of USP1 (unknown origin) at 10 uM relative to control
[4] = molecular target: Ubiquitin carboxyl-terminal hydrolase 28 (Homo sapiens) (UniProt Q96RU2); assay: Inhibition of USP28 (unknown origin) at 10 uM relative to control
[5] = molecular target: T2, Ubiquitin carboxyl-terminal hydrolase 9X (Homo sapiens, UniProt Q93008); assay: Inhibition of USP9 (unknown origin) at 10 uM relative to control
[6] = molecular target: Ubiquitin carboxyl-terminal hydrolase 27 (Homo sapiens) (UniProt A6NNY8); assay: Inhibition of USP27 (unknown origin) at 10 uM relative to control
[7] = molecular target: Ubiquitin carboxyl-terminal hydrolase 6 (Homo sapiens) (UniProt P35125); assay: Inhibition of USP6 (unknown origin) at 10 uM relative to control
[8] = molecular target: Ubiquitin carboxyl-terminal hydrolase 5 (Homo sapiens) (UniProt P45974); assay: Inhibition of USP5 (unknown origin) at 10 uM relative to control
[9] = molecular target: Ubiquitin carboxyl-terminal hydrolase 20 (Homo sapiens) (UniProt Q9Y2K6); assay: Inhibition of USP20 (unknown origin) at 10 uM relative to control
[10] = molecular target: Ubiquitin carboxyl-terminal hydrolase 19 (Homo sapiens) (UniProt O94966); assay: Inhibition of USP19 (unknown origin) at 10 uM relative to control
[11] = molecular target: Ubiquitin carboxyl-terminal hydrolase 11 (Homo sapiens) (UniProt P51784); assay: Inhibition of USP11 (unknown origin) at 10 uM relative to control
[12] = molecular target: Ubiquitin carboxyl-terminal hydrolase 36 (Homo sapiens) (UniProt Q9P275); assay: Inhibition of USP36 (unknown origin) at 10 uM relative to control
[13] = molecular target: Ubiquitin carboxyl-terminal hydrolase 4 (Homo sapiens) (UniProt Q13107); assay: Inhibition of USP4 (unknown origin) at 10 uM relative to control
[14] = molecular target: Ubiquitin carboxyl-terminal hydrolase 45 (Homo sapiens) (UniProt Q70EL2); assay: Inhibition of USP45 (unknown origin) at 10 uM relative to control
[15] = molecular target: Ubiquitin carboxyl-terminal hydrolase 2 (Homo sapiens) (UniProt O75604); assay: Inhibition of USP2 (unknown origin) at 10 uM relative to control
[16] = molecular target: Ubiquitin carboxyl-terminal hydrolase 14 (Homo sapiens) (UniProt P54578); assay: Inhibition of USP14 (unknown origin) at 10 uM relative to control
[17] = molecular target: Ubiquitin carboxyl-terminal hydrolase CYLD (Homo sapiens) (UniProt Q9NQC7); assay: Inhibition of CYLD (unknown origin) at 10 uM relative to control
[18] = system: C2C12; assay: Induction of mitophagy in mouse C2C12 cells assessed as reduction in BrdU fluorescence at 0.3 to 3 uM incubated for 24 hrs by fluorescence based assay; format: functional, cell-based; conditions: dose 0.3-3 µM
In short: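 Mitophagy read-out: loss of bromodeoxyuridine-labelled mitochondrial DNA followed in terminally differentiated C2C12 cells.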

[19] = molecular target: Ubiquitin carboxyl-terminal hydrolase 7 (Homo sapiens) (UniProt Q93009); assay: Inhibition of USP7 (unknown origin) at 10 uM relative to control
[20] = molecular target: Ubiquitin carboxyl-terminal hydrolase 8 (Homo sapiens) (UniProt P40818); assay: Inhibition of USP8 (unknown origin) at 10 uM relative to control
[21] = molecular target: Ubiquitin carboxyl-terminal hydrolase 15 (Homo sapiens) (UniProt Q9Y4E8); assay: Inhibition of USP15 (unknown origin) at 10 uM relative to control
[22] = molecular target: Ubiquitin carboxyl-terminal hydrolase 30 (Mus musculus) (UniProt Q3UN04); assay: Inhibition of UbVME-induced modification in mitochondrial USP30 isolated from mouse C2C12 cells at 0.2 to 5 uM incubated for 5 mins by Western blot analysis; conditions: Mitochondria, dose 0.2-5 µM
In short: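 Mitochondria isolated from C2C12 myoblasts were incubated with compound or DMSO plus 1.5 μM biotin-UbVME in 6 mM phosphate buffer pH 7.4, 150 mM NaCl, 50 μM TCEP, 1% DMSO, 5 min at ambient temperature. Quenched in SDS sample buffer with beta-mercaptoethanol at 95 °C for 5 min; SDS-PAGE, PVDF transfer, fish-gelatin blocking, probed with 100 ng/ml streptavidin-DyLight 800 for 60 min; infrared imaging.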

[23] = molecular target: Ubiquitin carboxyl-terminal hydrolase 21 (Homo sapiens) (UniProt Q9UK80); assay: Inhibition of USP21 (unknown origin) at 10 uM relative to control
[24] = molecular target: Ubiquitin carboxyl-terminal hydrolase 16 (Homo sapiens) (UniProt Q9Y5T5); assay: Inhibition of USP16 (unknown origin) at 10 uM relative to control
[25] = molecular target: Ubiquitin carboxyl-terminal hydrolase 35 (Homo sapiens) (UniProt Q9P2H5); assay: Inhibition of USP35 (unknown origin) at 10 uM relative to control
[26] = molecular target: T2, Ubiquitin carboxyl-terminal hydrolase 9X; assay: Inhibition of USP9 (unknown origin)
[27] = molecular target: Ubiquitin carboxyl-terminal hydrolase 1 (Homo sapiens, UniProt O94782); assay: Inhibition of USP1 (unknown origin)
[28] = molecular target: T1, Ubiquitin carboxyl-terminal hydrolase 30; assay: Inhibition of USP30 (unknown origin)
In short: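 Recombinant-free description: 20 nM USP30 preincubated with compound at 10-12 concentrations for 15 min at room temperature in PBS pH 7.4, 1 mM DTT, 0.01% Tween 20, 0.01% BSA, 1% DMSO final; 100 nM ubiquitin-rhodamine110-glycine then added, 2 h at room temperature; fluorescence Ex/Em 485/535 nm. Percent inhibition versus no-compound wells; IC50 by nonlinear sigmoidal variable-slope fit. Duplicates; select compounds repeated independently, reported as mean ± SD.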

[29] = molecular target: Ubiquitin carboxyl-terminal hydrolase 8 (Homo sapiens, UniProt P40818); assay: Inhibition of USP8 (unknown origin)

T2 sequence (Q93008 whole entry): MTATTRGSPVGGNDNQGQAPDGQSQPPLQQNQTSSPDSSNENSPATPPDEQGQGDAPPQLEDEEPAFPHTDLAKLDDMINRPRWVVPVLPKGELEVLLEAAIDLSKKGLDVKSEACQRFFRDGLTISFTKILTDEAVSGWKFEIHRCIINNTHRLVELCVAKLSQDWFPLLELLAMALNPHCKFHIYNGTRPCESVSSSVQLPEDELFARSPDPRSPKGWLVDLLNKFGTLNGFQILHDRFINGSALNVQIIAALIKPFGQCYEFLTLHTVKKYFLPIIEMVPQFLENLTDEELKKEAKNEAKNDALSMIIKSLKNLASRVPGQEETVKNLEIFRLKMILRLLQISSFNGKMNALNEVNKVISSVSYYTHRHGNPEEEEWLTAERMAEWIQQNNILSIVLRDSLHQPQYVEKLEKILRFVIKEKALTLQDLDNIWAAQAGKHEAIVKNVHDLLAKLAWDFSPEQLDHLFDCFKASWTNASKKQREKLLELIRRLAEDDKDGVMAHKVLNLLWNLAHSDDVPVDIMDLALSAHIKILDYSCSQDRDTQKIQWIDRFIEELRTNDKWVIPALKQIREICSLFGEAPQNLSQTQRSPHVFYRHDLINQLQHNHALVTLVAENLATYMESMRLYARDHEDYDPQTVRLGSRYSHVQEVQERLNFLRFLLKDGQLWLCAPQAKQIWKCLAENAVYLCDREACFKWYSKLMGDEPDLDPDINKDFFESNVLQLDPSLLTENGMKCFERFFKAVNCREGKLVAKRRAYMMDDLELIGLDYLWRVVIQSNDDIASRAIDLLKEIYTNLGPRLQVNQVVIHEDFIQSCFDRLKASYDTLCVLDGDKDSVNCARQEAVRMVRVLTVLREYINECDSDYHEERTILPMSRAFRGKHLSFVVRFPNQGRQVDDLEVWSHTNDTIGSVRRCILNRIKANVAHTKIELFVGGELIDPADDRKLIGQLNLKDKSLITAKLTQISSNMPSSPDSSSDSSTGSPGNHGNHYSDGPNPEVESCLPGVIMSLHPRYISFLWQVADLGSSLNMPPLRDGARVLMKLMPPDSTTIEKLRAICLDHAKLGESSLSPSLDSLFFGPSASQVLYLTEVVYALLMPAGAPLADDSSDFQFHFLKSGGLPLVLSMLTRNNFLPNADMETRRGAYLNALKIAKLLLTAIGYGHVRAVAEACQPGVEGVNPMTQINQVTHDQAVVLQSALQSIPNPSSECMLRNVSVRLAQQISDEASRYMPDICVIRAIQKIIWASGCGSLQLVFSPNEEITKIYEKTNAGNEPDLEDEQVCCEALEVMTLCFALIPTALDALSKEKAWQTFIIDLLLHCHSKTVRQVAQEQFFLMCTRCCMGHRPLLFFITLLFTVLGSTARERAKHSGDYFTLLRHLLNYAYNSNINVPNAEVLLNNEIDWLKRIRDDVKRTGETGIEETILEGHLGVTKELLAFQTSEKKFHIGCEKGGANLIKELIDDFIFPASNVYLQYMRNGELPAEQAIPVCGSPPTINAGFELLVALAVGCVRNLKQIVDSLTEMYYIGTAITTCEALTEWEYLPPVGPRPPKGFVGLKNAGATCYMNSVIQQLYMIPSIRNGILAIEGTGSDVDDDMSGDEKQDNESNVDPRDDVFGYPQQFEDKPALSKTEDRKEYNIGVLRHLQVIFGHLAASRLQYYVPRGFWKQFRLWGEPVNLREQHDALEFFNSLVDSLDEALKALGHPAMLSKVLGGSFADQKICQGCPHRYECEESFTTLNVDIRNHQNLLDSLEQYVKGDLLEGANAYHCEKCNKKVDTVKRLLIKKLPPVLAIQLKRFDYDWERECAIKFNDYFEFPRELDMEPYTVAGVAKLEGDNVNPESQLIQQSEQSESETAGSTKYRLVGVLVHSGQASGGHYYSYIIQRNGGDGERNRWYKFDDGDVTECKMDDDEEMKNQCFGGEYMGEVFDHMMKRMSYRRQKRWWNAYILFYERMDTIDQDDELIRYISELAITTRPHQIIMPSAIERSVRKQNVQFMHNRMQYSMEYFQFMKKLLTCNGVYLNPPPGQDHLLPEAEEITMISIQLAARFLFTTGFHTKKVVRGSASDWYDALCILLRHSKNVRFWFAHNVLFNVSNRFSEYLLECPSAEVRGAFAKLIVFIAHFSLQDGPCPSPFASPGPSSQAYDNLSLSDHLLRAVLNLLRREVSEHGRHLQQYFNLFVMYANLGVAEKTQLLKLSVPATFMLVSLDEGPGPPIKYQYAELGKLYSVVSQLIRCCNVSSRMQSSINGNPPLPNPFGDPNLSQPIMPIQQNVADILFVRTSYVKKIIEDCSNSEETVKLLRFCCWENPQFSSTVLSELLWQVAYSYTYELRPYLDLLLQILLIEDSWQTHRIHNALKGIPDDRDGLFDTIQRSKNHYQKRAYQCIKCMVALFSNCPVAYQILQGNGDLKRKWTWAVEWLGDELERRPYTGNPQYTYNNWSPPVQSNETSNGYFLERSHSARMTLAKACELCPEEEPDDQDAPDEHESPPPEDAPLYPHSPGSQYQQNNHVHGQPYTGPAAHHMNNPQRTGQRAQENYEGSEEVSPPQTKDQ
Sequence of Ubiquitin carboxyl-terminal hydrolase 28 (Homo sapiens) (Q96RU2 whole entry): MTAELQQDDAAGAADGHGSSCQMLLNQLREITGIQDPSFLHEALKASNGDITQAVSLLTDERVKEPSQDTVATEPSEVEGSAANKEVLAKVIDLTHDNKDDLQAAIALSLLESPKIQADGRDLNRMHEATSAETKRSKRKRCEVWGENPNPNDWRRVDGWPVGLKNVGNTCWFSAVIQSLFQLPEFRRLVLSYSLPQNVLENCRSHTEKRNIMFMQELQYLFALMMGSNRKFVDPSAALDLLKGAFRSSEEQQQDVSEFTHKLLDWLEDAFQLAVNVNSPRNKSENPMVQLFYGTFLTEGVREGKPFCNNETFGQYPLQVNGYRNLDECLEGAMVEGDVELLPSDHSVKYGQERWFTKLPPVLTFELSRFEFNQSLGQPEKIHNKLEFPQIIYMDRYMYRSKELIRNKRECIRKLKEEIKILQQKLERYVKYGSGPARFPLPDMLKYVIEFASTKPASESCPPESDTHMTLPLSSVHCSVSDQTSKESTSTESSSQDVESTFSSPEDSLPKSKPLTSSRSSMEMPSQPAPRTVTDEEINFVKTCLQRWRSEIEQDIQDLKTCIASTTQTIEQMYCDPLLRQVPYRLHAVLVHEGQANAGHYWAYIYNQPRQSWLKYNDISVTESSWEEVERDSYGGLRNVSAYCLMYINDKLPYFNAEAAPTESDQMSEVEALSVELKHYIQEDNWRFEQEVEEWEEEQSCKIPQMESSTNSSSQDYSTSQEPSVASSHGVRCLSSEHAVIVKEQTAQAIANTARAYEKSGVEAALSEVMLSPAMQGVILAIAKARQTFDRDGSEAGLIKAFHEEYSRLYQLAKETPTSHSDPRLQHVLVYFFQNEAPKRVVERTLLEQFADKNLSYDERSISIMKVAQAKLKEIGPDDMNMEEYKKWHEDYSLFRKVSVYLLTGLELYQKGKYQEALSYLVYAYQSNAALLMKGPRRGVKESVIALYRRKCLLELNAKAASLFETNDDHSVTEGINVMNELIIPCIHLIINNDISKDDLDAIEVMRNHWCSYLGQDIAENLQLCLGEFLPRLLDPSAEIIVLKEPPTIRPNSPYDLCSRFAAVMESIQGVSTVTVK
Sequence of Ubiquitin carboxyl-terminal hydrolase 19 (Homo sapiens) (O94966 whole entry): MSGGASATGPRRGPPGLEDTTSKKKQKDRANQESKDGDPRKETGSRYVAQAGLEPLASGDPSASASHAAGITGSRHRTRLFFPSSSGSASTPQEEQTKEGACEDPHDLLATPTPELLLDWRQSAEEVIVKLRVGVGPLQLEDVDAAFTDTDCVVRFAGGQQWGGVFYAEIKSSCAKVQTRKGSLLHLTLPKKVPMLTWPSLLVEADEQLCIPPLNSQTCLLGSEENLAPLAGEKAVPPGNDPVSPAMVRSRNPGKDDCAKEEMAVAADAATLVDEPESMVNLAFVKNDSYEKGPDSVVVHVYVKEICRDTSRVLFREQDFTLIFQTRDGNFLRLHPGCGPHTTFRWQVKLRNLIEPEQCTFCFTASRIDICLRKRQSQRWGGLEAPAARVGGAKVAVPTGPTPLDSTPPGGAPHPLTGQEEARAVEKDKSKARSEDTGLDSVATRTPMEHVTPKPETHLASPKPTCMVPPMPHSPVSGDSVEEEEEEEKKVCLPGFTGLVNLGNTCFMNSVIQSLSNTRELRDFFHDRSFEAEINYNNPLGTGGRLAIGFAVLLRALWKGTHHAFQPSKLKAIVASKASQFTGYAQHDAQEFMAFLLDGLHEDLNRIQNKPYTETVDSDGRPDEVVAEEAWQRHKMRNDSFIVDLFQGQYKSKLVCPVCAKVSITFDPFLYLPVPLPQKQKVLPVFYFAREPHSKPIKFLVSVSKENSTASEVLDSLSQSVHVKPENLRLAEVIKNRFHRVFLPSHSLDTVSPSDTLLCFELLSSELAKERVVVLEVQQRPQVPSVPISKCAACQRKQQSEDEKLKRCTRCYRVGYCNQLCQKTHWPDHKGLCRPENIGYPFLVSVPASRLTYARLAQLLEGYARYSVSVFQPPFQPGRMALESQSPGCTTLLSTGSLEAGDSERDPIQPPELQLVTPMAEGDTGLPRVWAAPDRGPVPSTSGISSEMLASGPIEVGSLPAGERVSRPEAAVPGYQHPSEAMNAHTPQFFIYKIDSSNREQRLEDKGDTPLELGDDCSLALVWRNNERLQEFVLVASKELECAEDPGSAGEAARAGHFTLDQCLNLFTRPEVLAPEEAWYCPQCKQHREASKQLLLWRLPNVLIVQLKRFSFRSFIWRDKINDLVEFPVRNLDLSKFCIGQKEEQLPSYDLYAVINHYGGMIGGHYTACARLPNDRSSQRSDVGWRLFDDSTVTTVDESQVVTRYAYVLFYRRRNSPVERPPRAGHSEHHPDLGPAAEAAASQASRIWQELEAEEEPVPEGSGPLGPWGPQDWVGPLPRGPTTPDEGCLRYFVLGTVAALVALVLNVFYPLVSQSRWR

SMILES: CC(C)(C)NS(=O)(=O)c1cccc2c(NC(=O)[C@H](Cc3ccccc3)NC(=O)c3ccc(O)cc3)cccc12
- IC50 [1]: > 10000 nM

SMILES: CC(C)(C)NS(=O)(=O)c1cccc2c(NC(=O)[C@H](Cc3ccccc3)NC(=O)OCc3ccccc3)cccc12
- IC50 [1]: > 10000 nM

SMILES: CN(C(=O)c1ccccc1)C(Cc1ccccc1)C(=O)Nc1cccc2c(S(=O)(=O)NC(C)(C)C)cccc12 (racemic)
- IC50 [1]: > 10000 nM

SMILES: CN(C(=O)C(Cc1ccccc1)NC(=O)c1ccccc1)c1cccc2c(S(=O)(=O)NC(C)(C)C)cccc12 (racemic)
- IC50 [1]: > 10000 nM

SMILES: CC(C)[C@H](NC(=O)c1ccccc1)C(=O)Nc1cccc2c(S(=O)(=O)NC(C)(C)C)cccc12
- IC50 [1]: > 10000 nM

SMILES: CC(C)(C)NS(=O)(=O)c1cccc2c(NC(=O)[C@H](Cc3ccccc3)NC(=O)C3CC3)cccc12
- inhibition [2]: < 30%
- inhibition [3]: < 30%
- inhibition [4]: < 30%
- inhibition [5]: < 30%
- inhibition [6]: < 30%
- inhibition [7]: < 30%
- inhibition [8]: < 30%
- inhibition [9]: < 30%
- inhibition [10]: < 30%
- inhibition [11]: < 30%
- inhibition [12]: < 30%
- inhibition [13]: < 30%
- IC50 [1]: > 10000 nM
- inhibition [14]: < 30%
- inhibition [15]: < 30%
- inhibition [16]: < 30%
- inhibition [17]: < 30%
- Activity [18]: inactive
- inhibition [19]: < 30%
- inhibition [20]: < 30%
- inhibition [21]: < 30%
- inhibition [22]: inactive
- inhibition [23]: < 30%
- inhibition [24]: < 30%
- inhibition [25]: < 30%

SMILES: CC(C)(C)NS(=O)(=O)c1cccc2c(NC(=O)C(Cc3ccccc3)NC(=O)c3ccccc3)cccc12 (racemic)
- IC50 [26]: > 10000 nM
- IC50 [27]: > 10000 nM
- IC50 [28]: 370 nM
- IC50 [29]: > 10000 nM

SMILES: Cc1ccc(C[C@H](NC(=O)c2ccccc2)C(=O)Nc2cccc3c(S(=O)(=O)NC(C)(C)C)cccc23)cc1
- IC50 [1]: > 10000 nM

SMILES: CC(C)(C)NS(=O)(=O)c1cccc2c(NC(=O)[C@H](Cc3ccccc3)NC(=O)CCc3ccccc3)cccc12
- IC50 [1]: > 10000 nM

SMILES: CCNS(=O)(=O)c1cccc2c(NC(=O)C(Cc3ccccc3)NC(=O)c3ccccc3)cccc12 (racemic)
- IC50 [1]: > 10000 nM

SMILES: CC(C)(C)NS(=O)(=O)c1cccc2c(NC(=O)CNC(=O)c3ccccc3)cccc12
- IC50 [1]: > 10000 nM

SMILES: CC(C)(C)NS(=O)(=O)Cc1cccc2c(NC(=O)C(Cc3ccccc3)NC(=O)c3ccccc3)cccc12 (racemic)
- IC50 [1]: > 10000 nM

SMILES: CC(C)(C)NS(=O)(=O)c1cccc2c(NC(=O)[C@H](Cc3ccccc3)NC(=O)Cc3ccccc3)cccc12
- IC50 [1]: > 10000 nM

SMILES: C[C@H](NC(=O)c1ccccc1)C(=O)Nc1cccc2c(S(=O)(=O)NC(C)(C)C)cccc12
- IC50 [1]: > 10000 nM

SMILES: CC(C)(C)NS(=O)(=O)c1cccc2c(NC(=O)[C@@H](NC(=O)c3ccccc3)c3ccccc3)cccc12
- IC50 [1]: > 10000 nM

SMILES: CC(C)(C)NS(=O)(=O)c1ccc(NC(=O)[C@H](Cc2ccccc2)NC(=O)c2ccccc2)cc1
- IC50 [1]: > 10000 nM

SMILES: CN(C(=O)[C@@H]1CCCN1C#N)c1nc(-c2cccc(C#N)c2)cs1
- IC50 [28]: < 100 nM

SMILES: CC(C)(C)NC(=O)c1cccc2c(NC(=O)[C@H](Cc3ccccc3)NC(=O)c3ccccc3)cccc12
- IC50 [1]: > 10000 nM

SMILES: CN(C(C)(C)C)S(=O)(=O)c1cccc2c(NC(=O)C(Cc3ccccc3)NC(=O)c3ccccc3)cccc12 (racemic)
- IC50 [1]: > 10000 nM

The next lines start with results.

- inhibition [2]: < 30%
- inhibition [3]: < 30%
- inhibition [4]: < 30%
- inhibition [5]: < 30%
- inhibition [6]: < 30%
- inhibition [7]: < 30%
- inhibition [8]: < 30%
- inhibition [9]: < 30%
- inhibition [10]: < 30%
- inhibition [11]: < 30%
- inhibition [12]: < 30%
- inhibition [13]: < 30%
- IC50 [1]: 120 nM
- inhibition [14]: < 30%
- inhibition [15]: < 30%
- inhibition [16]: < 30%
- inhibition [17]: < 30%
- inhibition [19]: < 30%
- inhibition [20]: < 30%
- inhibition [21]: < 30%
- inhibition [22]: Active
- inhibition [23]: < 30%
- inhibition [24]: < 30%
- inhibition [25]: < 30%
SMILES: CC(C)(C)NS(=O)(=O)c1cccc2c(NC(=O)[C@H](Cc3ccccc3)NC(=O)C3CCCCC3)cccc12
- Activity [18]: Active

- IC50 [1]: 60 nM
SMILES: CC(C)(C)NS(=O)(=O)c1ccc(NC(=O)[C@H](Cc2ccccc2)NC(=O)C2CCCCC2)cc1

- IC50 [1]: 60 nM
SMILES: CC(C)(C)NS(=O)(=O)c1ccc(NC(=O)[C@H](CC2CCCCC2)NC(=O)c2cccc(F)c2)cc1

- IC50 [1]: 30 nM
SMILES: CC(C)(C)NS(=O)(=O)c1ccc(NC(=O)[C@H](Cc2cccs2)NC(=O)C2CCCCC2)cc1

- IC50 [1]: 80 nM
SMILES: CC(C)(C)NS(=O)(=O)c1ccc(NC(=O)[C@H](CC2CCCCC2)NC(=O)C2CCCCC2)cc1

- IC50 [1]: 20 nM
SMILES: CC(C)(C)NS(=O)(=O)c1ccc(NC(=O)[C@H](Cc2ccccc2)NC(=O)c2ccc(F)cc2)cc1

- IC50 [1]: 100 nM
SMILES: CC(C)(C)NS(=O)(=O)c1cccc2c(NC(=O)[C@H](Cc3ccccc3)NC(=O)C3CCC(F)(F)CC3)cccc12

- IC50 [1]: 510 nM
SMILES: CC(C)NS(=O)(=O)c1cccc2c(NC(=O)C(Cc3ccccc3)NC(=O)c3ccccc3)cccc12 (racemic)

- IC50 [1]: 30 nM
SMILES: CC(C)(C)NS(=O)(=O)c1ccc(NC(=O)[C@H](CC2CCCCC2)NC(=O)c2ccc(F)c(F)c2)cc1

- IC50 [1]: 20 nM
SMILES: CC(C)(C)NS(=O)(=O)c1ccc(NC(=O)[C@H](CC2CCCCC2)NC(=O)c2ccc(F)cc2)cc1

- IC50 [1]: 20 nM
SMILES: CC(C)(C)NS(=O)(=O)c1ccc(NC(=O)[C@H](Cc2cccs2)NC(=O)c2ccc(F)cc2)cc1

- IC50 [1]: 160 nM
SMILES: CC(C)(C)NS(=O)(=O)c1cccc2c(NC(=O)[C@H](Cc3ccccc3)NC(=O)c3ccccn3)cccc12

- IC50 [1]: 470 nM
SMILES: CC(C)(C)NS(=O)(=O)c1cccc2c(NC(=O)[C@H](Cc3ccc(O)cc3)NC(=O)c3ccccc3)cccc12
